Laboratory results reported in ChEMBL document CHEMBL1128511, “4-Aza-3-oxo-5 alpha-androst-1-ene-17 beta-N-aryl-carboxamides as dual inhibitors of human type 1 and type 2 steroid 5 alpha-reductases. Dramatic effect of N-aryl substituents on type 1 and type 2 5 alpha-reductase inhibitory potency” (J Med Chem, 1995).
pIC50, pKi: −log10 of the molar value.

Experiments:
[1] = molecular target: T1, 3-oxo-5-alpha-steroid 4-dehydrogenase 2 (Homo sapiens, UniProt P31213); test: Inhibition of recombinant human Steroid 5-alpha-reductase type 2
T1 sequence (P31213 whole entry): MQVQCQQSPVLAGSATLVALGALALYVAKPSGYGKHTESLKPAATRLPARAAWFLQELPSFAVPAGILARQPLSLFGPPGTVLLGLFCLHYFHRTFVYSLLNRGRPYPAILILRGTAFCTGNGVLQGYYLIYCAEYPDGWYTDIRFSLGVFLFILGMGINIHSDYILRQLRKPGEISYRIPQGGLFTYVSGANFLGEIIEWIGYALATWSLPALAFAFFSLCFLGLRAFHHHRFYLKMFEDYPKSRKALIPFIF
Summary of the method: (§1)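 Baculovirus-expressed recombinant human type 1 or type 2 5α-reductase; cofactor and inhibitor preincubated with the enzyme before testosterone is added. Fixed-time assay following conversion of testosterone to DHT with and without inhibitor. The IC50 is the nM concentration giving 50% inhibition of DHT formation.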

[2] = molecular target: T2, 3-oxo-5-alpha-steroid 4-dehydrogenase 1 (Homo sapiens, UniProt P18405); test: Inhibition of recombinant human Steroid 5-alpha-reductase type I; summary of the method: as §1
T2 sequence (P18405 whole entry): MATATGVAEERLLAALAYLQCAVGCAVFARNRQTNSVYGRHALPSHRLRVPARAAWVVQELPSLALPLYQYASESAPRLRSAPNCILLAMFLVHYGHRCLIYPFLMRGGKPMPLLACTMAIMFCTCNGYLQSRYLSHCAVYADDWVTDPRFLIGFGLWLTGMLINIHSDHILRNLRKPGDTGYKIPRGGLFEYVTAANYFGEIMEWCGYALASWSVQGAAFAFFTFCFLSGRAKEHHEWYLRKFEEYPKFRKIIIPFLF

[3] = Kinetic Parameter k3/k1 for Inhibition of Type-2 5-alpha-reductase
Summary of the method: (§2)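 Baculovirus-expressed recombinant human type 1 or type 2 5α-reductase; conversion of testosterone to DHT followed over time with and without inhibitor under standard conditions. Second-order rate constants obtained by fitting progress data to the integrated first-order rate equation for time-dependent inhibition.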

[4] = Kinetic Parameter Ki for Inhibition of Type 1 5-alpha-reductase
[5] = Kinetic Parameter Ki for Inhibition of Type-2 5-alpha-reductase
[6] = Kinetic Parameter k3/k1 for Inhibition of Type 1 5-alpha-reductase; summary of the method: as §2

| Compound | pIC50 [1] | pIC50 [2] | k3/k1 [3] | pKi [4] | pKi [5] | k3/ki [3] | k3/ki [6] |
| --- | --- | --- | --- | --- | --- | --- | --- |
| Cc1cccc(NC(=O)C2CCC3C4CCC5NC(=O)C=C[C@]5(C)C4CC[C@]23C)c1 (stereo not given in full) | 9.52 | 7.61 | – | – | – | – | – |
| COc1ccc(NC(=O)C2CCC3C4CCC5NC(=O)C=C[C@]5(C)C4CC[C@]23C)cc1 (stereo not given in full) | > 9.00 | 7.59 | – | – | – | – | – |
| C[C@]12C=CC(=O)NC1CCC1C2CC[C@]2(C)C(C(=O)Nc3ccc(-c4ccccc4)cc3)CCC12 (stereo not given in full) | 8.66 | 7.46 | – | – | – | – | – |
| COc1ccccc1NC(=O)C1CCC2C3CCC4NC(=O)C=C[C@]4(C)C3CC[C@]12C (stereo not given in full) | > 9.00 | 7.96 | – | – | – | – | – |
| CN(C(=O)C1CCC2C3CCC4NC(=O)C=C[C@]4(C)C3CC[C@]12C)c1ccccc1 (stereo not given in full) | 7.61 | 6.46 | – | – | – | – | – |
| C[C@]12C=CC(=O)NC1CCC1C2CC[C@]2(C)C(C(=O)N3CCCc4ccccc43)CCC12 (stereo not given in full) | 8.85 | 6.81 | – | – | – | – | – |
| C[C@]12C=CC(=O)NC1CCC1C2CC[C@]2(C)C(C(=O)Nc3cccc(C(=O)c4ccccc4)c3)CCC12 (stereo not given in full) | > 9.00 | 7.92 | – | – | – | – | – |
| C[C@]12C=CC(=O)NC1CCC1C2CC[C@]2(C)C(C(=O)Nc3ccccc3C(=O)c3ccccc3)CCC12 (stereo not given in full) | > 9.00 | 7.54 | – | – | – | – | – |
| C[C@]12C=CC(=O)NC1CCC1C2CC[C@]2(C)C(C(=O)N3CCCCc4ccccc43)CCC12 (stereo not given in full) | 7.99 | 6.23 | – | – | – | – | – |
| CCN(C(=O)C1CCC2C3CCC4NC(=O)C=C[C@]4(C)C3CC[C@]12C)c1ccccc1 (stereo not given in full) | 8.10 | 6.21 | – | – | – | – | – |
| C[C@]12C=CC(=O)NC1CCC1C2CC[C@]2(C)C(C(=O)Nc3ccccc3N)CCC12 (stereo not given in full) | > 9.00 | 6.89 | – | – | – | – | – |
| C[C@]12C=CC(=O)NC1CCC1C2CC[C@]2(C)C(C(=O)Nc3ccc(O)cc3)CCC12 (stereo not given in full) | > 9.00 | 7.13 | – | – | – | – | – |
| C[C@]12C=CC(=O)NC1CCC1C2CC[C@]2(C)C(C(=O)Nc3ccc(C(=O)c4ccccc4)cc3)CCC12 (stereo not given in full) | 8.80 | 7.72 | – | – | – | – | – |
| C[C@]12C=CC(=O)NC1CCC1C2CC[C@]2(C)C(C(=O)Nc3ccccc3O)CCC12 (stereo not given in full) | > 9.00 | 7.89 | – | – | – | – | – |
| C[C@]12C=CC(=O)NC1CCC1C2CC[C@]2(C)C(C(=O)Nc3ccc(C(F)(F)F)cc3)CCC12 (stereo not given in full) | 9.40 | 7.68 | – | – | – | – | – |
| C[C@]12C=CC(=O)NC1CCC1C2CC[C@]2(C)C(C(=O)N(c3ccccc3)c3ccccc3)CCC12 (stereo not given in full) | 7.60 | < 6.00 | – | – | – | – | – |
| C[C@]12C=CC(=O)NC1CCC1C2CC[C@]2(C)C(C(=O)Nc3cccc(N)c3)CCC12 (stereo not given in full) | > 9.00 | 7.03 | – | – | – | – | – |
| C[C@]12C=CC(=O)NC1CCC1C2CC[C@]2(C)C(C(=O)Nc3cccc(O)c3)CCC12 (stereo not given in full) | > 9.00 | 7.28 | – | – | – | – | – |
| Cc1cccc(C)c1NC(=O)C1CCC2C3CCC4NC(=O)C=C[C@]4(C)C3CC[C@]12C (stereo not given in full) | > 9.00 | 7.85 | – | – | – | – | – |
| C[C@]12C=CC(=O)NC1CCC1C2CC[C@]2(C)C(C(=O)Nc3ccc(N)cc3)CCC12 (stereo not given in full) | > 9.00 | 6.92 | – | – | – | – | – |
| C[C@]12C=CC(=O)NC1CCC1C2CC[C@]2(C)C(C(=O)Nc3cc(C(F)(F)F)ccc3C(F)(F)F)CCC12 (stereo not given in full) | > 10.00 | 8.24 | – | 8.62 | 9.30 | 7000000 M⁻¹ s⁻¹ | 270000 M⁻¹ s⁻¹ |
| COc1cccc(NC(=O)C2CCC3C4CCC5NC(=O)C=C[C@]5(C)C4CC[C@]23C)c1 (stereo not given in full) | > 9.00 | 7.72 | – | – | – | – | – |

Further lines, results first:

| pIC50 [1] | pIC50 [2] | k3/k1 [3] | pKi [4] | pKi [5] | k3/ki [3] | k3/ki [6] | Compound |
| --- | --- | --- | --- | --- | --- | --- | --- |
| 10.00 | 7.74 | – | – | – | – | – | C[C@]12C=CC(=O)NC1CCC1C2CC[C@]2(C)C(C(=O)Nc3cccc(Cl)c3)CCC12 (stereo not given in full) |
| > 10.00 | 7.52 | – | – | – | – | – | Cc1ccccc1NC(=O)C1CCC2C3CCC4NC(=O)C=C[C@]4(C)C3CC[C@]12C (stereo not given in full) |
| 9.70 | 8.09 | 2100000 M⁻¹ s⁻¹ | 7.15 | 9.30 | – | – | C[C@]12C=CC(=O)NC1CCC1C2CC[C@]2(C)C(C(=O)Nc3cccc4ccccc34)CCC12 (stereo not given in full) |
| > 10.00 | 8.25 | – | 7.92 | 8.89 | 9700000 M⁻¹ s⁻¹ | 35000 M⁻¹ s⁻¹ | C[C@]12C=CC(=O)NC1CCC1C2CC[C@]2(C)C(C(=O)Nc3ccccc3C(F)(F)F)CCC12 (stereo not given in full) |
| 10.00 | 7.90 | – | – | – | – | – | C[C@]12C=CC(=O)NC1CCC1C2CC[C@]2(C)C(C(=O)Nc3cccc(C(F)(F)F)c3)CCC12 (stereo not given in full) |
| 9.70 | 8.17 | – | – | – | – | – | C[C@]12C=CC(=O)NC1CCC1C2CC[C@]2(C)C(C(=O)Nc3ccc(Cl)cc3)CCC12 (stereo not given in full) |
| > 10.00 | 7.84 | – | – | – | – | – | C[C@]12C=CC(=O)NC1CCC1C2CC[C@]2(C)C(C(=O)Nc3ccccc3Cl)CCC12 (stereo not given in full) |
| 9.70 | 7.70 | – | 6.64 | 8.77 | 1700000 M⁻¹ s⁻¹ | 3900 M⁻¹ s⁻¹ | C[C@]12C=CC(=O)NC1CCC1C2CC[C@]2(C)C(C(=O)Nc3ccccc3)CCC12 (stereo not given in full) |
| > 10.00 | 7.85 | – | 7.62 | 8.85 | 5000000 M⁻¹ s⁻¹ | 51000 M⁻¹ s⁻¹ | C[C@]12C=CC(=O)NC1CCC1C2CC[C@]2(C)C(C(=O)Nc3cccc(-c4ccccc4)c3)CCC12 (stereo not given in full) |
| > 10.00 | 7.42 | – | – | – | – | – | C[C@]12C=CC(=O)NC1CCC1C2CC[C@]2(C)C(C(=O)Nc3ccccc3-c3ccccc3)CCC12 (stereo not given in full) |
| 9.70 | 7.76 | – | – | – | – | – | C[C@]12C=CC(=O)NC1CCC1C2CC[C@]2(C)C(C(=O)Nc3ccc4ccccc4c3)CCC12 (stereo not given in full) |
| 9.70 | 7.69 | – | – | – | – | – | C[C@]12C=CC(=O)NC1CCC1C2CC[C@]2(C)C(C(=O)Nc3cccc(Br)c3)CCC12 (stereo not given in full) |
| 9.70 | 7.65 | – | – | – | – | – | C[C@]12C=CC(=O)NC1CCC1C2CC[C@]2(C)C(C(=O)Nc3ccc(F)cc3)CCC12 (stereo not given in full) |
| > 10.00 | 8.10 | – | – | – | – | – | C[C@]12C=CC(=O)NC1CCC1C2CC[C@]2(C)C(C(=O)Nc3ccccc3F)CCC12 (stereo not given in full) |
| 9.70 | 7.64 | – | – | – | – | – | C[C@]12C=CC(=O)NC1CCC1C2CC[C@]2(C)C(C(=O)Nc3cccc(F)c3)CCC12 (stereo not given in full) |
| 10.00 | 7.76 | – | – | – | – | – | Cc1ccc(NC(=O)C2CCC3C4CCC5NC(=O)C=C[C@]5(C)C4CC[C@]23C)cc1 (stereo not given in full) |
